Sampled rows, rich in hits. Any-hit rate of the full collection: about 29%.
Ecoli WT expand: growth inhibitors of wild-type E. coli, primary screen, strain BW25113, expanded library, OD600 | growth inhibition, % at 100 µM | AID 710, 2007 | actives 0.15% (n = 98,000) | OD600 absorbance;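 active = growth inhibition above about 50% at one test dose, limit read from the data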;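 note: growth measured after 20 h incubation at 37 °C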
CYP2C19 act: human CYP2C19 activators, primary screen, biochemical, luminescence; Cytochrome P450 2C19 (Homo sapiens), P33261; activation factor at 5 µM; recombinant CYP2C19, luciferin-H EGE luminescence; active compounds read high; 0 = fully inhibited enzyme, 1 = untreated enzyme; 96,000 tested, under 10 active;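 active = activation factor of at least 2 at 5 µM in the primary screen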;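 note: 0 = wells with 2.5 mM tranylcypromine and 1 = vehicle-only wells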
Target sequence (P33261 whole entry, looked up): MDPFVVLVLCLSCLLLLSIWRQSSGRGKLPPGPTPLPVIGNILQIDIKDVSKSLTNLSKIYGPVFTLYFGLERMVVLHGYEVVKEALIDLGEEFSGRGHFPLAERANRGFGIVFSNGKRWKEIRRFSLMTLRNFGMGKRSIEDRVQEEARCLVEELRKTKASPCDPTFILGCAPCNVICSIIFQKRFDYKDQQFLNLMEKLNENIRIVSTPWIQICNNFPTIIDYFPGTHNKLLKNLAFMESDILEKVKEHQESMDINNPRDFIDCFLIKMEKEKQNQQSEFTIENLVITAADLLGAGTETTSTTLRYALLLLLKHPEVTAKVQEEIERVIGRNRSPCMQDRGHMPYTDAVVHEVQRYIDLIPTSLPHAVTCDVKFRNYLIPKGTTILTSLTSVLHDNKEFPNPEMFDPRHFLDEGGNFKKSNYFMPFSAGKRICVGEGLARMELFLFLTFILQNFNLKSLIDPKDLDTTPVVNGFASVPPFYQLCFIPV
CYP2C9 inh: blockers of cytochrome P450 2C9 activity – biochemical, luminescence, ADME assay, primary screen | P11712 | CYP2C9 Supersomes, luciferin-H conversion | inhibition, % at 5 µM | actives 20% (n = 96,000);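 active = blocking of liver enzyme CYP2C9 beyond about 50% at 5 µM, limit read from the data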
CYP2C19 inh: blockers of cytochrome P450 2C19 activity – biochemical, luminescence, ADME assay, primary screen; P33261; CYP2C19 Supersomes, luciferin-H EGE luminescence, 30 min; inhibition, % at 5 µM; actives 21% (n = 96,000); AID 778, 2007;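 active = CYP2C19 inhibition above a set limit at 5 µM in the primary screen, cut at about 50% in these data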;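 note: plate controls were negative control wells for no effect and 2.5 mM tranylcypromine positive control for full effect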
CYP2C9 act: human CYP2C9 activators, primary screen, biochemical, luminescence; Cytochrome P450 2C9 (Homo sapiens), P11712; recombinant CYP2C9, luciferin-H conversion; active compounds read high; factor 1 = untreated enzyme, 0 = blocked; AID 1024, 2008; activation factor at 5 µM; actives 1.4% (n = 96,000);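 active = activation factor of 2 or more for CYP2C9 at a 5 µM dose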;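 note: 0 = sulfaphenazole-blocked wells and 1 = vehicle-only wells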
tolC growth inh: growth inhibitors of E. coli tolC mutant, primary screen, strain BW25113 ΔtolC::kan, 384-well | OD615 | growth inhibition, % at 10 µM (by protocol) | actives 2.2% (n = 65,000) | AID 573, 2007;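 active = growth inhibition at or above a cutoff equal to the mean over every tested compound plus 3 SD, cut at about 60% in these data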;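 note: growth measured after 20 h incubation at 37 °C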
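Material: E. coli BW25113 ΔtolC::kan, tolC deletion mutant strain. Measure: percent growth inhibition. Schedule: 37 °C, 20 h exposure. Doses: single-point testing at 10 µM. Signal: A615 absorbance measurement. Buffer or medium: kanamycin-containing LB broth (50 µg/mL).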
An asterisk follows results filed as active; . = no result shown.

SMILES | Ecoli WT expand | CYP2C19 act | CYP2C9 inh | CYP2C19 inh | CYP2C9 act | tolC growth inh
O=C1CC(C(=O)Nc2ccccc2C(=O)O)C(c2ccccc2)O1 (stereo unspecified) | -3.0 | 1 | 93.6* | 2.8 | 0.1 | -2.5
CC(C)(C)NC(=O)CN(C(=O)CS(=O)CC(=O)Nc1ccc(F)cc1)c1ccc(Cl)cc1 (stereo unspecified) | 6.0 | 1 | 45.4 | 1.8 | 0.5 | 1.6
O=C(Oc1ccccc1)c1cc2ccccc2o1 | 9.0 | 1 | 5.7 | 2.0 | 0.9 | 71.0*
CS(=O)(=O)N1CCC(C(=O)NCc2ccncc2)CC1 | -2.0 | 0.8 | 59.4* | 15.6 | 0.4 | -18.5
COc1cccc(CN(C(=O)c2ccco2)C(C(=O)NC2CCCC2)c2cccnc2)c1 (stereo unspecified) | 3.0 | 0.8 | 12.0 | 22.6 | 0.9 | -10.9
COC(=O)CSc1nc2ccccc2nc1SCC(=O)OC | -8.0 | 0.5 | 24.7 | 54.3* | 0.8 | 6.6
COc1cc(/C=C(/C#N)c2nc3ccccc3[nH]2)ccc1OCC(=O)Nc1ccccc1C(C)C | -7.0 | 0.6 | 59.5* | 38.2 | 0.4 | .
CCOC(=O)/C(=N/Nc1ccc(C)cc1)S(=O)(=O)c1ccc(Cl)cc1 | -11.0 | 0.3 | 89.8* | 69.4* | 0.1 | .
O=C(NC1CCCC1)C(c1ccccc1F)N(C(=O)c1ccco1)C1CCCC1 (stereo unspecified) | 6.0 | 0.7 | 50.8* | 25.2 | 0.5 | 21.9
COc1ccc(CCN2C(=O)CC(NCc3ccc4c(c3)OCO4)C2=O)cc1OC (stereo unspecified) | -3.0 | 0.7 | 19.8 | 32.6 | 0.8 | -2.1
CCOC(=O)C1=C(C)N=C2SC(C)C(=O)N2C1c1ccc(OCC)c(OCC)c1 (stereo unspecified) | 1.0 | 0.5 | 60.9* | 54.5* | 0.4 | -2.0
O=C(Nc1ccc(Cl)cc1)N(CCCN1CCOCC1)Cc1cccs1 | 3.0 | 0.2 | 48.1 | 83.6* | 0.5 | .
CN1C(=O)c2ccccc2Sc2ccc(NC(=O)N3CCCC3)cc21 | -11.0 | 0.9 | 26.9 | 9.5 | 0.7 | 9.0
CCOc1cc(/C=C2/SC(=Nc3ccccc3)N(Cc3cccnc3)C2=O)ccc1OCC#N | -4.0 | 0.9 | -1.3 | 13.1 | 1 | .
CCOC(=O)c1[nH]c(C)c(C(=O)O)c1C | -6.0 | 1.1 | -17.2 | -10.3 | 1.2 | .
CCn1c(=O)n(CC)c2cc(S(=O)(=O)N3CCc4ccccc43)ccc21 | -8.0 | 0 | 94.6* | 96.3* | 0.1 | 23.4
O=C(CSc1nc2ccccc2[nH]1)NCCN1CCCCC1 | -8.0 | 1.1 | 3.9 | -5.0 | 1 | -16.0
CCCCNc1ccccc1C(=O)OCC(=O)Nc1ccc(S(N)(=O)=O)cc1 | -3.0 | 0.8 | 85.5* | 22.9 | 0.1 | .
O=C(CN(C(=O)Cn1nnc(-c2cccs2)n1)c1ccc2c(c1)OCCO2)NCC1CCCO1 (stereo unspecified) | -1.0 | 0.7 | 87.6* | 33.3 | 0.1 | .
Cc1cccc(NC(=O)NCCc2c[nH]c3ccccc23)c1 | 17.0 | 0.1 | -60.8 | 93.0* | 1.6 | .
Cc1cc(C(=O)OCC(=O)Nc2ccc(S(=O)(=O)N3CCOCC3)cc2)c(C)o1 | 5.0 | 0.7 | 72.8* | 29.0 | 0.3 | 10.3
Cc1ccc(NC(=O)c2noc3c2CCc2ccccc2-3)cc1 | -3.0 | 1.1 | -33.5 | -7.3 | 1.3 | .
O=c1nc2ccccc2c2n1CC(CN1CCN(c3cccc(Cl)c3)CC1)N2 (stereo unspecified) | -11.0 | 1.2 | -30.5 | -15.2 | 1.3 | .
CCOc1ccc(OCC)c(S(=O)(=O)NCc2cccnc2)c1 | . | . | . | . | . | -0.6
COc1ccc2c(c1OC)CN(C)CCc1cc3c(cc1C(O)C2)OCO3 (stereo unspecified) | 7.0 | 0.2 | -22.7 | 79.5* | 1.2 | 2.3
SMILES | Ecoli WT expand | CYP2C19 act | CYP2C9 inh | CYP2C19 inh | CYP2C9 act | tolC growth inh
CC(C)(C)c1cc(C(F)(F)F)nc(SCCCNC(=O)c2ccco2)n1 | 7.0 | 0.1 | 87.8* | 92.1* | 0.1 | 100.0*
CN(Cc1ccccc1)S(=O)(=O)c1ccc(C(=O)Nc2nnc(C3CC3)o2)cc1 | -1.0 | 0.8 | 85.3* | 21.7 | 0.1 | 99.7*
COc1ccc(C(C)=O)cc1CSc1nnc(C)s1 | 4.0 | 0.3 | -2.1 | 66.2* | 1 | 7.8
O=C(OCCOc1ccccc1Cl)c1ccc(-n2cnnn2)cc1 | -6.0 | 0.5 | 46.0 | 47.0 | 0.5 | 5.3
COC(=O)c1[nH]c2ccc(C)cc2c1NC(=O)CCN1CCN(Cc2ccc3c(c2)OCO3)CC1 | 3.0 | 0.6 | 17.8 | 37.0 | 0.8 | 10.2
N#CC1=C(SCC(N)=O)NC2=C(C(=O)c3ccccc32)C1c1ccc(Cl)cc1 (stereo unspecified) | -1.0 | 0.5 | 63.0* | 47.6 | 0.4 | .
Cc1nn(CC(=O)Nc2sc3c(c2C#N)CCC(C(C)(C)C)C3)c(C)c1[N+](=O)[O-] (stereo unspecified) | -10.0 | 0.9 | 48.3 | 7.7 | 0.5 | .
COC(=O)C1=C(C)Nc2nc(-c3ccccc3)nn2C1c1ccc(C)o1 (stereo unspecified) | 3.0 | 0.3 | 70.6* | 65.9* | 0.3 | 3.4
O=C(CN(C(=O)Cn1nnc(-c2cccs2)n1)c1ccc2c(c1)OCCO2)NC1CCCCC1 | -3.0 | 0.4 | 99.1* | 59.6* | 0 | 34.1
CCn1c(SCC(=O)Nc2oc(-c3ccccc3)c(-c3ccccc3)c2C#N)nnc1-c1cc(OC)cc(OC)c1 | -17.0 | 0.4 | 100.0* | 58.6* | 0 | .
CCOC(=O)C1/C(=N\O)CC(C)(O)C(C(=O)OCC)C1c1ccc(OC)c(OC)c1 (stereo unspecified) | 5.0 | 0.9 | 3.4 | 5.7 | 1 | 0.6
Cc1ccnc(NC(=O)C23CC4CC(CC(C4)C2)C3)c1 | -4.0 | 0.1 | 17.2 | 94.0* | 0.8 | 22.5
Cc1cccc(CCNC(=O)CCc2nc(-c3ccccc3F)no2)c1 | 6.0 | 0.1 | 82.2* | 91.5* | 0.2 | 20.5
N#CC1=C2SCN(Cc3ccco3)CN2C(=O)CC1c1ccc(Cl)cc1 (stereo unspecified) | 10.0 | 0.4 | 70.2* | 61.3* | 0.3 | -1.4
CC(=O)c1cccc(S(=O)(=O)N(Cc2cc3cc4c(cc3[nH]c2=O)OCCO4)CC2CCCO2)c1 (stereo unspecified) | -9.0 | 0.7 | 29.7 | 26.6 | 0.7 | -19.5
O=C(CSc1nnnn1-c1ccc2c(c1)OCCO2)N1CCc2ccccc21 | -2.0 | 1 | -34.9 | 2.6 | 1.3 | -14.2
CSc1nc(N)nc(SC2C=CCCC2)c1C#N (stereo unspecified) | 3.0 | 0.9 | 20.8 | 13.9 | 0.8 | 15.6
Cc1cnc(NC(=O)C(C)N2C(=O)C3CC=CCC3C2=O)s1 (stereo unspecified) | 1.0 | 0.6 | 21.9 | 39.8 | 0.8 | -11.1
Oc1ccc(-c2nnc(SCC3CCCCC3)o2)cc1 | -8.0 | 1 | -107.0 | 2.9 | 2.1* | 11.0
COc1ccc(CC(=O)Nc2nnc(C)s2)cc1 | -3.0 | 0.7 | 12.5 | 32.9 | 0.9 | .
Cn1c(Cc2ccccc2)nnc1SCC(=O)c1cccs1 | 6.0 | 0 | 44.4 | 95.2* | 0.6 | .
Cc1sc2nc(SCC(=O)N3CCOCC3)[nH]c(=O)c2c1C | 8.0 | 0.9 | 3.2 | 6.9 | 1 | 1.7
CCCCN=CC1=C(O)C(C(=O)OC)C(C)(C)CC1=O (stereo unspecified) | -2.0 | 0.8 | -9.1 | 23.4 | 1.1 | -12.6
CCCCCCC1CC(CSc2ncn[nH]2)OC1=O (stereo unspecified) | 2.0 | 0.1 | 66.7* | 90.9* | 0.3 | -5.3

Assay outcomes as filed in PubChem.
